Screening results deposited in PubChem BioAssay by The Scripps Research Institute Molecular Screening Center.
OXTR potentiate: human OXTR potentiators, primary screen, fluorescence, CHO-OTR cells, Fluo-8 calcium | Oxytocin receptor (Homo sapiens), P30559 | Fluo-8 calcium fluorescence, potentiator mode; 0% = oxytocin EC15, 100% = EC100 | activation, % at 3 µM | 320,000 compounds, 0.061% hits;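 active means activation above that plate's cutoff, the mean activation of tested compounds plus 3 SD, cut at about 6.6% in these data, passing the limit was not always enough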;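 further: 100% uses oxytocin at 75 nM as the full agonist control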
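Material: human OTR in CHO cells. Compound: 3.0 µM, one dose. Timing: compound 6 min at room temperature before oxytocin, 100 s read. Evaluation: % activation of max/min ratio relative to oxytocin controls. Replication: single well per compound, singlicate. Signal: Fluo-8 calcium dye fluorescence.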
TAAR1 antag: human TAAR1 antagonists, primary screen, Fluo-8 calcium fluorescence, CHO RD-HGA16 cells | 360,000 compounds, 1.5% hits | AID 624466, 2012 | antagonist | inhibition, % at 3 µM | Trace amine-associated receptor 1 (Homo sapiens), Q96RJ0;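 active means inhibition above a per-plate cutoff, the mean inhibition of test compounds on that plate plus 3 SD, cut at about 49% in these data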;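 further: 0% = DMSO plus EC80 beta-PEA response and 100% = DMSO alone without agonist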
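Test system: hTAAR1-expressing CHO RD-HGA16 cells, Gα16-coupled; Probe or stimulus: EC80 β-phenethylamine stimulus; Compound dosing: single nominal final test compound concentration of 3 µM; Timing: 140 s kinetic read after compound, 140 s after agonist; Signal: Fluo-8 calcium-sensitive fluorescence; Measure: % inhibition of agonist calcium response; Controls: DMSO and EC80 PEA controls.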
OXTR ag: human OXTR agonists, primary screen, fluorescence, CHO-OTR cells, Fluo-8 calcium. Oxytocin receptor (Homo sapiens), P30559. Fluo-8 calcium fluorescence; normalized: DMSO 0%, oxytocin 100%. activation, % at 3 µM. 320,000 compounds, 0.32% hits;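 active means activation above the mean of all tested compounds plus 3 SD, cutoff set per screening run, cut at about 20% in these data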;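 further: peak over basal fluorescence ratio from a 100 s FLIPR kinetic read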
TAAR1 ag: human TAAR1 agonists, primary screen, Fluo-8 calcium fluorescence, CHO RD-HGA16 cells. Trace amine-associated receptor 1 (Homo sapiens), Q96RJ0. vehicle wells 0%, saturating PEA agonist 100%. activation, % at 3 µM. 360,000 compounds, 0.99% hits. AID 624467, 2012;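 active means activation above the mean activation of all test compounds in the run plus 3 SD, cut at about 38% in these data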
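Assay system: CHO-derived RD-HGA16 cells with stable Gα16 and human TAAR1; timing: 17-24 h seeding, 75 min 37 °C dye, 30 min RT; read-out: % activation from peak over basal fluorescence ratio, DMSO-to-PEA scaled; measured by: kinetic Fluo-8 calcium fluorescence; benchmarks: low control DMSO, high control PEA (EC100); doses: 3 µM single concentration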
V1R ag counter: agonists of human V1a receptor, primary screen, counter-screen for OXTR agonist project, fluorescence, CHO-V1R cells | Fluo-8 calcium fluorescence, agonist mode; 0% DMSO, 100% 3 nM vasopressin | Vasopressin V1a receptor (Homo sapiens), P37288 | activation, % at 3 µM | 320,000 compounds, 0.25% hits;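 active means activation above the mean activation of all tested compounds plus 3 SD, per screening run, cut at about 20% in these data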;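 further: signal is peak over basal fluorescence ratio across a 100 second FLIPR read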
Target sequence (P37288 whole entry, looked up): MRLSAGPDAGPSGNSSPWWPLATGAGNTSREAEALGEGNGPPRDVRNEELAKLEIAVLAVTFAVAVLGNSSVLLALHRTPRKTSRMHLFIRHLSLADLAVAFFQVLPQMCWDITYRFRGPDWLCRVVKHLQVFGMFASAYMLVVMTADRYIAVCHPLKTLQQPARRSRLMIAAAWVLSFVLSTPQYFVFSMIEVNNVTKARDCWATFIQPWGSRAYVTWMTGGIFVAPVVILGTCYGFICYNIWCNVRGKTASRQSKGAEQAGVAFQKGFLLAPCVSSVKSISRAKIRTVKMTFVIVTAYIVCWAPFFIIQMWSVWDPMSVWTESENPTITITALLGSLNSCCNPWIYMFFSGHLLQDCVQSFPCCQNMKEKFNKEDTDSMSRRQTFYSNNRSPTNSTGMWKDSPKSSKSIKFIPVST
nonsel antag count: nonselective antagonists in TAAR1 counter-screen cells, counter-screen for hTAAR1 antagonist project, cell-based, fluorescence, calcium; shares compounds with TAAR1 antag; counterscreen cell line, antagonist mode; inhibition, % at 3 µM; 2,400 compounds, 77% hits; AID 651780, 2012; in the data active means inhibition above about 22%;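 further: CHO-Ga16 host cells stimulated with ATP at an EC80 level; 0% = agonist EC80 plus vehicle and 100% = vehicle without agonist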
TAAR1 antag conf: human TAAR1 antagonists, retest of hits, confirmation, cell-based, fluorescence; TAAR1-expressing cells, fluorescence antagonist read-out; AID 651785, 2012; shares compounds with TAAR1 antag; inhibition, % at 3 µM; 2,400 compounds, 40% hits; in the data active means inhibition above about 49%;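 further: CHO-Ga16 host cells challenged with agonist PEA near its EC80; 0% = agonist at EC80 plus vehicle and 100% = vehicle with no agonist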
Ga16 ag counter: calcium activation in Ga16-expressing cells, counter-screen for TAAR1 antagonist project, cell-based, fluorescence; shares compounds with TAAR1 antag; agonist counterscreen; 2,400 compounds, 18% hits; AID 651953, 2012; activation, % at 3 µM; in the data active means activation above about 12%;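 further: 0% = vehicle wells and 100% = saturating stimulus response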
TAAR1 ag count: TAAR1 activation by candidate antagonists – cell-based, fluorescence, counter-screen for TAAR1 antagonist project; hTAAR1 cell line, agonist mode; activation, % at 3 µM; 2,400 compounds, 2% hits; shares compounds with TAAR1 antag; in the data active means activation above about 37%;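 further: CHO cells stably expressing TAAR1 with calcium dye readout; 0% = DMSO vehicle and 100% = full agonist response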
* = called active by the depositor; x = no result shown. An excerpt weighted towards active compounds, which were near 2.3% of everything screened.

SMILES	OXTR potentiate	TAAR1 antag	OXTR ag	TAAR1 ag	V1R ag counter	nonsel antag count	TAAR1 antag conf	Ga16 ag counter	TAAR1 ag count
Cc1c(CN2CCN(c3ncc(Cc4ccccc4)cn3)CC2)c(=O)n(-c2ccccc2)n1C	x	0	x	7	x	x	x	x	x
COc1ccc(Sc2cccc(Cl)c2)c(C(=O)O)c1	x	-14	x	-1	x	x	x	x	x
COc1ccc(OC)c(-c2cc(C(=O)N/N=C/c3ccc(F)cc3)c3ccccc3n2)c1	-4	-18	-1	2	0	x	x	x	x
C[C@@H](C(=O)O)[C@H]1C[C@]1(C)[C@H](NC(=O)OCc1ccccc1)c1ccccc1	-9	75*	0	-1	0	6	3	2	-1
CCOc1ccc2nc(NC(=O)CS(=O)(=O)c3ccc(C)cc3)sc2c1	-3	55*	-1	6	-1	20	38	2	3
Cc1nn(Cc2c(F)c(F)c(F)c(F)c2F)c(C)c1NC(=O)c1ccc(COc2ccccc2Cl)cc1	x	x	x	x	x	14	x	5	x
O=C1CC2c3cc(-c4cc5ccccc5o4)ccc3CCN2C(=O)CN1Cc1ccccc1 (stereo not drawn)	x	54*	x	5	x	27*	40	5	6
C/C(=N\Nc1cc(C)nc(-c2ccccc2O)n1)c1ccccc1O	-2	59*	0	6	-1	30*	43	7	3
Cc1cc(N2CCN(C)CC2)nc2ccc(NC(=S)N3CCN(c4cccc(Cl)c4)CC3)cc12	0	4	1	7	1	x	x	x	x
CCCCS(=O)(=O)N1CCCc2nc(-c3ccc(OC)cc3)ccc21	x	49*	x	2	x	32*	35	6	5
CC1CCc2c(sc3nc(CN4CCN(S(=O)(=O)c5ccccc5[N+](=O)[O-])CC4)[nH]c(=O)c23)C1 (stereo not drawn)	4	-26	0	2	2	x	x	x	x
COc1ccc(/C=C2/SC(=O)N(NS(=O)(=O)c3ccccc3)C2=S)cc1OC	1	63*	1	14	0	29*	42	6	3
COc1ccc2[nH]c(=O)c(CN(Cc3nnnn3Cc3ccco3)C3CCCCC3)cc2c1	-17	67*	-1	25	-1	28*	51*	12*	18
O=C(NCc1ccccc1)[C@H]1CCCN1	x	-10	x	1	x	x	x	x	x
Cc1nn(-c2ccccn2)c2nc(-c3cccs3)cc(C(=O)NCc3ccco3)c12	-9	60*	-2	14	-2	32*	49*	5	4
Cc1ccc2[nH]c(C(=O)N/N=C/c3ccccc3C(=O)O)c(-c3ccccc3)c2c1	-7	3	0	6	1	x	x	x	x
CC1(C)Cc2cccc(OCC(=O)N3CCN(c4ccccc4F)CC3)c2O1	-2	22	-2	1	-1	x	x	x	x
Cc1cccc(NC(=O)c2cc(-c3ccco3)nc3ccccc23)n1	-8	55*	-2	18	-1	27*	50*	7	5
COc1cc2ccccc2cc1C(=O)N1CCN(c2ccccc2O)CC1	-1	7	2	6	3	x	x	x	x
O=C1c2cccc3cccc(c23)C(=O)N1c1ccc(O)cc1	2	-11	0	2	-1	x	x	x	x
